Measured values of several laboratories.
Target: Phosphatidylinositol 3-kinase C2 domain-containing subunit gamma (PIK3C2G, Homo sapiens, UniProt O75747)

Nc1ncnc2occ(-c3ccc(NC(=O)Nc4cc(C(F)(F)F)ccc4F)cc3)c12 — remaining signal (cell-free assay; 20 µM): 93%
COc1cc(Cl)c(C(=O)N[C@@H](CN[C@H]2CC[C@@H](N)CC2)Cc2ccc(C#N)cc2)cc1-c1ccc(CN[C@H](C)c2ccc(C)cc2)o1 — remaining activity (enzyme activity, inhibitor; 1 µM): 96%
CS(=O)(=O)Nc1cccc(-c2csc(NC(=O)CSc3nc4nccnc4c(=O)n3CCc3ccccc3)n2)c1 — inhibition (enzyme activity, inhibitor; 10 µM): 16%
CN(C)CC#Cc1ccc(OCCCc2sc(N3CCc4cccc(C(=O)Nc5nc6ccccc6s5)c4C3)nc2C(=O)O)c(F)c1 — remaining binding (cell-free assay, competition with immobilised ligand; 1 µM): 100%
C=CC(=O)Nc1cc(Nc2nccc(Nc3cc(Cl)c(F)cc3C(C)(C)O)n2)c(OC)cc1N1CC[C@@H](N(C)C)C1 — inhibition (enzyme activity, inhibitor; 1 µM): -3%
Cc1ccc(C(=O)Nc2ccc(CN3CCN(C)CC3)c(C(F)(F)F)c2)cc1C#Cc1cnc2cccnn12 — remaining signal (cell-free assay; 23.5 nM): 85%
Cc1ccc(NC(=O)c2ccc(C)c(C(F)(F)F)c2)cc1C#Cc1nn(C2CCC(O)CC2)c2ncnc(N)c12 (stereo not shown) — remaining signal (cell-free assay; 10 µM): 98%
Cc1cnc(NC2CCOCC2)nc1-n1cnc(C(=O)NC(CN)c2cc(F)cc(Cl)c2)c1 (stereo not shown) — remaining activity (enzyme activity, inhibitor, radiometric; 1 µM): 100%
CO[C@H]1CC[C@H](CNc2ccc(S(=O)(=O)NC(=O)c3ccc(N4CCN(CC5=C(c6ccc(Cl)cc6)CC(C)(C)CC5)CC4)cc3Oc3cnc4[nH]ccc4c3)cc2[N+](=O)[O-])CC1 — remaining binding (cell-free assay, competition with immobilised ligand; 1 µM): 72%
Cc1cc(NC(=O)c2cccc3cc(-c4cccc5[nH]nc(N)c45)ccc23)ccc1F — activity vs control (enzyme activity, inhibitor; 0.1 µM): 103%
O=C(CSc1nc2nccnc2c(=O)n1CCc1ccccc1)Nc1nccs1 — inhibition (enzyme activity, inhibitor; 10 µM): 76%
Cc1ccc(C(=O)NCc2ccsc2)cc1C#Cc1cn(C(C)C)c2ncnc(N)c12 — activity vs control (enzyme activity, inhibitor; 1 µM): 86%
CN1CC(Oc2cnc(C#N)cc2-c2ccn3nc(NC(=O)C4CC4)cc3c2)C1 — inhibition (enzyme activity, inhibitor; 1 µM): -6%
